In PMC9037808 (RSC Advances, 2021):
Where two headings read alike, the source gives them in different places.

Legend:
Type in all cases: cell-based
[1] = tested on: HeLa; experiment: MTT cytotoxicity assay, HeLa; conditions: read-out: IC50, HeLa
Summary of the method: (§1)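 Cells were grown at 37 °C in 5% CO2: HeLa and NRK-52E in DMEM, NCI-H520 in RPMI, each with 10% heat-inactivated FBS plus penicillin/streptomycin/amphotericin B. They were seeded at 10^4 cells/well in triplicate and left 24 h. Test compound (5–300 μM) was added for 24 h, then removed with a PBS wash. MTT was added for 3 h, formazan dissolved in DMSO, and A570 read. IC50 came from nonlinear regression of survival curves, shown as mean ± SE of triplicate independent analyses.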

[2] = tested on: NCI-H520; experiment: MTT cytotoxicity assay, NCI-H520; conditions: read-out: IC50, NCI-H520
Summary of the method: as §1

[3] = tested on: NRK-52E; experiment: MTT cytotoxicity assay, NRK-52E; conditions: read-out: IC50, NRK-52E, 24 h treatment, normal rat kidney epithelial cell line
Summary of the method: as §1

[4] = tested on: HeLa; experiment: Apoptosis, Muse Annexin V & Dead cell kit, HeLa; conditions: IC50 dose (12.59 μM 4a, 11.26 μM 7b), 24 h; untreated 8.05%
[5] = tested on: NCI-H520; experiment: Apoptosis, Muse Annexin V & Dead cell kit, NCI-H520; conditions: IC50 dose; untreated 7.15%
[6] = MTT, 24 h treatment, mean of three independent experiments

SMILES	IC50 ([1]; Homo sapiens, HeLa, 24 h) [µM]	IC50 ([2]; Homo sapiens, NCI-H520, 24 h) [µM]	further results
O=c1[nH]cc(F)c(=O)[nH]1 [5-Fluorouracil, reference compound]	55.7 ± 2.1	8.36 ± 0.45	
N.N.[Cl][Pt][Cl] [Cis-platin, reference compound]			IC50 [1, 6]: 7.75 ± 0.42 µM; IC50 [2, 6]: 10.4 ± 1.35 µM; IC50 [3]: 12.9 ± 0.4 µM
CCn1c2ccccc2c2cc(/C=C/C(=O)c3cc4ccccc4oc3=O)ccc21 [Compound 3a, (E)-3-(3-(9-Ethyl-9H-carbazol-3-yl)acryloyl)-2H-chromen-2-one]	132 ± 5.16	120 ± 3.78	
CCn1c2ccccc2c2cc(/C=C/C(=O)c3cc4cccc(OC)c4oc3=O)ccc21 [Compound 3b, (E)-3-(3-(9-Ethyl-9H-carbazol-3-yl)acryloyl)-8-methoxy-2H-chromen-2-one]	119 ± 6.88	103 ± 4.78	
CCn1c2ccccc2c2cc(/C=C/C(=O)c3cc4c(ccc5ccccc54)oc3=O)ccc21 [Compound 3c, (E)-2-(3-(9-Ethyl-9H-carbazol-3-yl)acryloyl)-3H-benzo[f]chromen-3-one]	142 ± 7.77	133 ± 4.75	
CCn1c2ccccc2c2cc(C3CC(c4cc5ccccc5oc4=O)=NN3C(N)=O)ccc21 (stereo not drawn) [Compound 4a, 5-(9-Ethyl-9H-carbazol-3-yl)-3-(2-oxo-2H-chromen-3-yl)-4,5-dihydro-1H-pyrazole-1-carboxamide]	12.59 ± 0.1	11.3 ± 0.45	apoptotic cells, HeLa [4]: 25.5%; apoptotic cell death, NCI-H520 [5]: 18%
CCn1c2ccccc2c2cc(C3CC(c4cc5cccc(OC)c5oc4=O)=NN3C(N)=O)ccc21 (stereo not drawn) [Compound 4b, 5-(9-Ethyl-9H-carbazol-3-yl)-3-(8-methoxy-2-oxo-2H-chromen-3-yl)-4,5-dihydro-1H-pyrazole-1-carboxamide]	29.8 ± 1.85	22.5 ± 2.15	
CCn1c2ccccc2c2cc(C3CC(c4cc5c(ccc6ccccc65)oc4=O)=NN3C(N)=O)ccc21 (stereo not drawn) [Compound 4c, 5-(9-Ethyl-9H-carbazol-3-yl)-3-(3-oxo-3H-benzo[f]chromen-2-yl)-4,5-dihydro-1H-pyrazole-1-carboxamide]	43.5 ± 1.02	55.6 ± 1.93	
CCn1c2ccccc2c2cc(C3CC(c4cc5ccccc5oc4=O)=NN3c3ccccc3)ccc21 (stereo not drawn) [Compound 5a, 3-(5-(9-Ethyl-9H-carbazol-3-yl)-1-phenyl-4,5-dihydro-1H-pyrazol-3-yl)-2H-chromen-2-one]	92.5 ± 4.25	81.2 ± 1.46	
CCn1c2ccccc2c2cc(C3CC(c4cc5cccc(OC)c5oc4=O)=NN3c3ccccc3)ccc21 (stereo not drawn) [Compound 5b, 3-(5-(9-Ethyl-9H-carbazol-3-yl)-1-phenyl-4,5-dihydro-1H-pyrazol-3-yl)-8-methoxy-2H-chromen-2-one]	39 ± 0.46	62.7 ± 1.63	
CCn1c2ccccc2c2cc(C3CC(c4cc5c(ccc6ccccc65)oc4=O)=NN3c3ccccc3)ccc21 (stereo not drawn) [Compound 5c, 2-(5-(9-Ethyl-9H-carbazol-3-yl)-1-phenyl-4,5-dihydro-1H-pyrazol-3-yl)-3H-benzo[f] chromen-3-one]	55 ± 0.96	83.6 ± 1.2	
CCn1c2ccccc2c2cc(C3CC(c4cc5ccccc5oc4=O)=NN3c3ccc(C)cc3)ccc21 (stereo not drawn) [Compound 6a, 3-(5-(9-Ethyl-9H-carbazol-3-yl)-1-(p-tolyl)-4,5-dihydro-1H-pyrazol-3-yl)-2H-chromen-2-one]	67 ± 1.87	38.3 ± 0.78	
CCn1c2ccccc2c2cc(C3CC(c4cc5cccc(OC)c5oc4=O)=NN3c3ccc(C)cc3)ccc21 (stereo not drawn) [Compound 6b, 3-(5-(9-Ethyl-9H-carbazol-3-yl)-1-(p-tolyl)-4,5-dihydro-1H-pyrazol-3-yl)-8-methoxy-2H-chromen-2-one]	30.8 ± 0.5	30 ± 0.33	
CCn1c2ccccc2c2cc(C3CC(c4cc5c(ccc6ccccc65)oc4=O)=NN3c3ccc(C)cc3)ccc21 (stereo not drawn) [Compound 6c, 2-(5-(9-Ethyl-9H-carbazol-3-yl)-1-(p-tolyl)-4,5-dihydro-1H-pyrazol-3-yl)-3H-benzo[f] chromen-3-one]	57.5 ± 1.32	61.7 ± 1.48	
CCn1c2ccccc2c2cc(C3CC(c4cc5ccccc5oc4=O)=NN3c3cccc(Cl)c3)ccc21 (stereo not drawn) [Compound 7a, 3-(1-(3-Chlorophenyl)-5-(9-ethyl-9H-carbazol-3-yl)-4,5-dihydro-1H-pyrazol-3-yl)-2H-chromen-2-one]	33.4 ± 0.64	14.3 ± 0.21	
CCn1c2ccccc2c2cc(C3CC(c4cc5cccc(OC)c5oc4=O)=NN3c3cccc(Cl)c3)ccc21 (stereo not drawn) [Compound 7b, 3-(1-(3-Chlorophenyl)-5-(9-ethyl-9H-carbazol-3-yl)-4,5-dihydro-1H-pyrazol-3-yl)-8-methoxy-2H-chromen-2-one]	11.4 ± 0.24	9.13 ± 0.08	apoptotic cells, HeLa [4]: 24%; apoptotic cell death, NCI-H520 [5]: 16.10%
CCn1c2ccccc2c2cc(C3CC(c4cc5c(ccc6ccccc65)oc4=O)=NN3c3cccc(Cl)c3)ccc21 (stereo not drawn) [Compound 7c, 2-(1-(3-Chlorophenyl)-5-(9-ethyl-9H-carbazol-3-yl)-4,5-dihydro-1H-pyrazol-3-yl)-3H-benzo[f]chromen-3-one]	29 ± 0.84	20.8 ± 0.27	
CCn1c2ccccc2c2cc(C3CC(c4cc5ccccc5oc4=O)=NN3C(C)=O)ccc21 (stereo not drawn) [Compound 8a, 3-(1-Acetyl-5-(9-ethyl-9H-carbazol-3-yl)-4,5-dihydro-1H-pyrazol-3-yl)-2H-chromen-2-one]	43.2 ± 0.52	62.5 ± 1.95	
CCn1c2ccccc2c2cc(C3CC(c4cc5cccc(OC)c5oc4=O)=NN3C(C)=O)ccc21 (stereo not drawn) [Compound 8b, 3-(1-Acetyl-5-(9-ethyl-9H-carbazol-3-yl)-4,5-dihydro-1H-pyrazol-3-yl)-8-methoxy-2H-chromen-2-one]	76.8 ± 1.45	54.7 ± 0.65	
CCn1c2ccccc2c2cc(C3CC(c4cc5c(ccc6ccccc65)oc4=O)=NN3C(C)=O)ccc21 (stereo not drawn) [Compound 8c, 2-(1-Acetyl-5-(9-ethyl-9H-carbazol-3-yl)-4,5-dihydro-1H-pyrazol-3-yl)-3H-benzo[f]chromen-3-one]	55.9 ± 1.3	77.61 ± 0.34	
